High-throughput results (PubChem BioAssay)
In the library only some 3.5% were active in any assay of this set; here they are far more common.
STAT1 activator: STAT1 signaling activators, primary screen, cell-based, HTS, luciferase reporter; actives 2.6% (n = 200,000); activation (% of control), % at 5.5 µM; NIH 3T3 STAT1-luciferase reporter, IFN-gamma, luminescence; 100% = IFN-gamma alone, no compound; AID 932, 2007;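 active = activation above the screen-wide mean activation plus 3 SD, cut at about 130% in these data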
Pf gametocyte: late stage P. falciparum gametocyte viability inhibitors, primary screen, ATP luminescence, HTS | P. falciparum stage V gametocytes, 24 h | inhibition, % at 10.9 µM | actives 0.065% (n = 150,000) | AID 743093, 2013;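 active = inhibition above the mean plus 3 SD of compounds within the control limits, set per campaign, cut at about 38% in these data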
APP 5'UTR act: activators of APP 5'UTR luciferase reporter, primary screen, SH-SY5Y cells. SH-SY5Y APP 5'UTR luciferase reporter, luminescence; zero percent = DMSO vehicle wells. activation, % at 2 µM. actives 1% (n = 190,000);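 active = activation above a set limit, based on mean plus 3 SD of controls, cut at about 140% in these data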
NF-kB neuron act: activators of NF-kB expression in neurons, primary screen, cell-based, HTS; human neuronal cells, NF-kB reporter expression; hits give high values; fold change at 12.5 µM; actives 1.6% (n = 190,000); in the data active = fold change above about 3.3
FLuc act counter: FLuc activators, initial screening, artefact control for FLuc-dependent activation tests, biochemical, ATPlite luminescence. Luciferin 4-monooxygenase (Photinus pyralis), P08659. ATPlite luciferase biochemical, 10 min; 0 = ATP-free wells, 1 = DMSO control. AID 1027, 2008. activation factor at 10 µM. 200,000 tested, under 10 active;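 active = luciferase activation factor, scaled between plate controls, of at least 2 with compound at 10 µM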
Target sequence (P08659 whole entry, looked up): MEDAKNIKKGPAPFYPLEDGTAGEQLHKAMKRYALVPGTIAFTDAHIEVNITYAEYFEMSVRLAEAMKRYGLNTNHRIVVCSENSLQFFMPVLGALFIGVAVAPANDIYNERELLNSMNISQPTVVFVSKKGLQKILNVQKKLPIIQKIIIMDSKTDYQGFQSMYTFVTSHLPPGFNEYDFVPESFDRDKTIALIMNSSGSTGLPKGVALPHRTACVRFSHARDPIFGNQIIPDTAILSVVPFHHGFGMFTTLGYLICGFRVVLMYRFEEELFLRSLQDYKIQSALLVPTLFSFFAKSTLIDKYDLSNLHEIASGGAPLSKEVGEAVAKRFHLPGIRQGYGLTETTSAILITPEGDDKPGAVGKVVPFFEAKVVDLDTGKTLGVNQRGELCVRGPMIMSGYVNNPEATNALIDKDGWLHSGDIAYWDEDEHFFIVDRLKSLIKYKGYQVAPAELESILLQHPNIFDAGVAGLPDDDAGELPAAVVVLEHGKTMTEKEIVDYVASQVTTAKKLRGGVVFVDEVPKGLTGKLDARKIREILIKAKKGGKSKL
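Assay system: Luciferase/luciferin detection reagent, cell-free biochemical luciferase assay / Also added: ATP substrate / Schedule: 10 min at ambient temperature / Measured by: luminescence measurement of luciferase light output / Benchmarks: low control with PBS replacing ATP, high control enzyme plus ATP without compound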
FLuc inh counter: firefly luciferase enzyme inhibitors, primary screen, artefact control for luciferase-based inhibitor screens, biochemical, luminescence, ATPLite; 10 min; inhibition, % at 10 µM; actives 1.5% (n = 200,000);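 active = inhibition above about 50% when tested at 10 µM, limit read from the data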
Each line names hits and unclear results; the compound was inactive in the other large screens.

Cc1onc(-c2ccccc2Cl)c1C(=O)O/N=C(\N)c1ccc([N+](=O)[O-])o1	none (no result: STAT1 activator, APP 5'UTR act, NF-kB neuron act, FLuc act counter, FLuc inh counter)
CCS(=O)(=O)Nc1cccc(-c2nc3cccnc3s2)c1	none (no result: STAT1 activator, APP 5'UTR act, NF-kB neuron act, FLuc act counter, FLuc inh counter)
O=C(NC1CC1)c1ccc(-n2cccc2)cc1	none
Clc1ccc2c(c1)CNc1c(ncnc1N1CCOCC1)O2	none (no result: Pf gametocyte)
CCCCCC/C(=N/O)c1ccccn1	none (no result: Pf gametocyte)
COc1ccc(NC(=O)CSc2ncnc3c2nnn3-c2ccc(F)cc2)c(OC)c1	none
CCN(CC)C(=O)c1cc(-c2ccc(Br)cc2)on1	STAT1 activator 146.8, NF-kB neuron act 3.34 (no result: Pf gametocyte)
O=C(Cn1ncc(N2CCCC2)c(Cl)c1=O)c1ccc(Cl)cc1	STAT1 activator 136
O=[N+]([O-])c1ccc(/C=N/NC(=S)Nc2ccc(Cl)cc2Cl)s1	none (no result: STAT1 activator, APP 5'UTR act, NF-kB neuron act, FLuc act counter, FLuc inh counter)
O=C(NC1CC1)c1cccc(Nc2ccc(-c3ccc4c(c3)OCCO4)nn2)c1	FLuc inh counter 83 (no result: Pf gametocyte)
Cc1ccc(C(=O)Nc2ccc(O)cc2C(=O)O)cc1C	FLuc inh counter 68.7 (no result: Pf gametocyte)
CC(=O)Oc1oc(-c2ccccc2)nc1/C=N/c1ccccn1	STAT1 activator 129
C/C(=N\NC(=O)c1ccccc1F)c1ccc2c(c1)Nc1ccccc1S2	STAT1 activator 131.6
CCOC(=O)C(=O)Nc1ccc2c(c1)OCO2	none (no result: Pf gametocyte)
O=[N+]([O-])c1nn(-c2ccc3c(c2)OCCO3)n(O)c1=NCCCO	none
C/C(=N\Nc1cccc2cccnc12)c1ccc[nH]1	APP 5'UTR act 206.2, FLuc inh counter 86.2
CCOc1ccccc1N1CCN(C(=O)c2ccc3[nH]c4c(c3c2)CCCC4)CC1	Pf gametocyte 44.5
Cc1cc(/C(N)=N/OC(=O)c2ccccc2Cl)no1	none (no result: STAT1 activator, APP 5'UTR act, NF-kB neuron act, FLuc act counter, FLuc inh counter)
O=C(Nc1cnc2ccccc2c1)N1CCCCC1	STAT1 activator 135 (no result: Pf gametocyte)
CCN(CC)c1ccc2cc(-c3nc4ccccc4[nH]3)c(=O)oc2c1	APP 5'UTR act 185, FLuc inh counter 96 (no result: Pf gametocyte)
C/C(=N\NC(=O)c1ccc(Br)cc1)c1cccc(NC(=O)c2cccnc2)c1	none
COc1ccc(CNCCNC(=O)c2cccs2)c(OC)c1OC	none
CCCc1cc(-c2ccc3c(c2)COc2c4ccccc4nn2-3)on1	none (no result: STAT1 activator, APP 5'UTR act, NF-kB neuron act, FLuc act counter, FLuc inh counter)
O=[N+]([O-])c1ccc(COn2nnc3ccccc32)cc1	none
CC(CCCN(C)C)C(Cc1ccccc1)c1ccccc1 (stereo unspecified)	none (no result: STAT1 activator, APP 5'UTR act, NF-kB neuron act, FLuc act counter, FLuc inh counter)
CC(C)Oc1cccc(-c2cc(C(=O)NC(=S)N(C)c3ccccc3C(=O)O)c3ccccc3n2)c1	FLuc inh counter 64 (no result: Pf gametocyte)
CC(=O)c1c(C)[nH]c(C(=O)CN2C(=O)NC(C)(CCC(C)C)C2=O)c1C (stereo unspecified)	none
O=[N+]([O-])c1cc(/C=N/NC(=S)Nc2ccccc2Cl)ccc1Cl	none
C/C(=N\OC(=O)c1ccc(C)cc1)c1sc(C)nc1C	FLuc inh counter 76
O=Nc1c2cc(-c3ccccc3)[nH]nc-2c2ccccc12	NF-kB neuron act 4.75, FLuc inh counter 87.0
Cn1cccc1C(=O)C(=O)Nc1ccccc1C(F)(F)F	STAT1 activator 139
Clc1ncccc1-c1nnn(-c2ccccc2Br)n1	none
COc1ccc(OC)c(NC(=O)CSc2ncnc3c2cnn3-c2ccccc2Cl)c1	NF-kB neuron act 3.3 (no result: Pf gametocyte)
COc1ccc(C(=S)Nc2ccc(N(C)C)cc2)cc1	APP 5'UTR act 170, NF-kB neuron act 5.4
C/C(NC(=O)c1ccccc1)=C1/C(=O)CC2C1C2(C)C (stereo unspecified)	STAT1 activator 129.9
O=C(COc1ccccc1)NNC(=O)c1cc2ccccc2o1	none
Cc1ccc(/C=N/NC(=O)c2cccc([N+](=O)[O-])c2)o1	none
Clc1ccc(C2=Nc3cc(Cl)ccc3OC2)cc1	STAT1 activator 135, NF-kB neuron act 3.4 (no result: Pf gametocyte)
Cc1ccc(C2(C)NC(=O)N(CC(=O)c3ccc(Cl)s3)C2=O)cc1 (stereo unspecified)	none (no result: Pf gametocyte)
CCOC(=O)c1cnn(CCOC(=O)c2ccc(F)cc2)c1NC(=O)c1ccc(F)cc1	none
CCN(CC)S(=O)(=O)c1ccc(Cl)c(NC(=O)COC(=O)c2cccn2C)c1	Pf gametocyte 42.1
Cc1ccc(-c2nc(C)c(C(=O)O)s2)cc1	STAT1 activator 135, APP 5'UTR act 143 (no result: Pf gametocyte)
Cc1ccc(N=Cc2sc(O)c3ccccc23)c(C)c1	STAT1 activator 147.3
CCOc1cc(C)c(S(=O)(=O)Nc2ccc3cn[nH]c3c2)cc1C	none (no result: Pf gametocyte)
Oc1ccccc1-c1cc(-c2ccccc2)no1	APP 5'UTR act 255, NF-kB neuron act 12, FLuc inh counter 51
CCOC(=O)/C(=C/c1ccccc1)NC(=O)c1ccco1	none
CC(=O)N1CCC(C(=O)Nc2ccccc2)(N(Cc2ccccc2)C(=O)c2cccnc2)CC1	none (no result: Pf gametocyte)
Cc1cc(OCCCn2cnc3ccccc3c2=O)ccc1[N+](=O)[O-]	none
CN(C(=O)c1cc2sccc2n1C)C1CCCCC1	STAT1 activator 142 (no result: Pf gametocyte)
CCOc1cccc(C(=O)NC2=NCCS2)c1	none (no result: STAT1 activator, APP 5'UTR act, NF-kB neuron act, FLuc act counter, FLuc inh counter)
COc1ccc(C(=O)NC(=O)NC2(C(Cl)(Cl)Cl)OCCO2)cc1	APP 5'UTR act 225.6, NF-kB neuron act 5.07
CCOC(=O)c1c(C)oc2c1c1c(c3ccccc32)OCN(Cc2cccnc2)C1	NF-kB neuron act 4.7 (no result: Pf gametocyte)
Cc1ccc(C=Nc2ccccc2C#N)s1	FLuc inh counter 76 (no result: Pf gametocyte)
O=C(O)[C@@H](O)c1ccccc1	none (no result: STAT1 activator, Pf gametocyte, NF-kB neuron act)
Cn1cccc1C(=O)C(=O)Nc1ccccc1	APP 5'UTR act 145, NF-kB neuron act 5.9, FLuc inh counter 52
CCOc1ccc(-c2nnc(-c3ccccc3)o2)cc1	NF-kB neuron act 4.2, FLuc inh counter 75 (no result: Pf gametocyte)
CCCOc1cccc(-c2cc(C(=O)NNC(=S)NCC)c3ccccc3n2)c1	none
Cc1cc(C(=O)Nc2cccc(C(=O)O)c2)oc1C	NF-kB neuron act 7
COc1cccc(N2C(=O)C(Cc3c[nH]c4ccccc34)NC2=S)c1 (stereo unspecified)	none
Cc1ccc(-c2cc3nc(-c4ccccc4)cc(N)n3n2)cc1	none (no result: Pf gametocyte)
COc1ccc(C(=O)Oc2cc(/C=N/NC(N)=S)ccc2OC)cc1	none (no result: Pf gametocyte)
COc1cc(/C=N/N=C(\N)c2nonc2N)ccc1O	STAT1 activator 130
Cc1cc(NC(=O)CCc2ccccc2)c([N+](=O)[O-])cc1C	none
O=C(COC(=O)c1cc(S(=O)(=O)N2CCCCC2)ccc1N1CCOCC1)NC1CCCCC1	none
